Laboratory results reported in the RNAGym collection of RNA variant scans (doi:10.1126/science.aae0568).
This sample holds only a part of the variants without activity.

B1: tRNA (parent)
chain: GUUCCGUUGGCGUAAUGGUAACGCGUCUCCCUCCUAAGGAGAAGACUGCGGGUUCGAGUCCCGUACGGAACG

Variants of: B1
Experiment: yeast fitness relative to wild type (ratio to wild type); higher = fitter; tRNA-Arg(CCU), competitive growth, 37 C, YPD
In short: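 Start and end populations of a pooled competition were compared by 100-nucleotide paired-end sequencing of gene amplicons. The Saccharomyces cerevisiae strains carried tRNA-Arg(CCU) gene variants at the native genomic locus, synthesised with a 3% per-site mutation rate at 69 sites, and competed in YPD at 37°C for 24 hours in six parallel replicates. Darwinian fitness relative to wild type was based on the change in genotype frequencies. Genotypes required ≥ 100 starting reads, and estimates < 0.5 were set to 0.5.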

| Variant | yeast fitness |
| --- | --- |
| A37G C61U | 0.785 |
| A15U A20G | 0.772 |
| U32G G56A G63C | ≤ 0.5 |
| C22G C27G C31G A69U | 0.554 |
| U7C A20G A21G | 0.562 |
| A14U G17A G23C C29U C34G A45C U54G G56A | ≤ 0.5 |
| A14U C29U C55U A69G | ≤ 0.5 |
| C4G C11U C29G G63C C66U | ≤ 0.5 |
| U16C U26A G38C U47A C49A | ≤ 0.5 |
| C4G A37G | 0.851 |
| C29A C55U A69U | ≤ 0.5 |
| C4G C30U A42U G50C G63C | ≤ 0.5 |
| G12A U32C A40G | ≤ 0.5 |
| C11A G44C C46A U53A G63C | 0.866 |
| G41C A42C C49U | ≤ 0.5 |
| C34A U59G | 0.745 |
| G9C U19C C31A C55U | 0.641 |
| C34A C55G G58A U64C A65C | ≤ 0.5 |
| U8C A15C U32C | ≤ 0.5 |
| C24G C30U C34A A45G G51A | ≤ 0.5 |
| C30U U35A G63C A65C | ≤ 0.5 |
| G25A C34G G50C C62A | ≤ 0.5 |
| A15G A21G C34G A45G A65C | 0.67 |
| C34U U54A | ≤ 0.5 |

| Variant | yeast fitness |
| --- | --- |
| G10A C11G G41C A45U | ≤ 0.5 |
| A14C A36G A69C | ≤ 0.5 |
| C27U G50A | 0.991 |
| U13A C27G | 0.621 |
| C46A C49A A70C | ≤ 0.5 |
| C11U A15C A21U C24A C33A C66A | ≤ 0.5 |
| C49A C60G | 0.638 |
| C4A G6A C33U A43U C49G G50C C61U C66U | ≤ 0.5 |
| C11A C27G A70C | ≤ 0.5 |
| G58U A65G G67A | ≤ 0.5 |
| C5U C11G A14G C29G | ≤ 0.5 |
| G44C G63C | 0.623 |
| C4G C5U G51A U53C C62U | ≤ 0.5 |
| C11U C55A U64C | ≤ 0.5 |
| A36U A70U | 0.747 |
| U7C U28A G48C C62U A70C | ≤ 0.5 |
| A57G C62U G67A | ≤ 0.5 |
| U2A U8C A15G | 0.667 |
| G25C C29G A43G C49G | 0.647 |
| C11U G39A A40U | 0.673 |
| C11G G25A C29U C34U | ≤ 0.5 |
| A42U C46G G52C C62A | ≤ 0.5 |
| G18C C30G C46U G48A U54G | ≤ 0.5 |
| C5U G9C C11G C24A U26G C31G A45U C61U | ≤ 0.5 |

| Variant | yeast fitness |
| --- | --- |
| A21C A37U A42U C46G U47G | 0.534 |
| C4G G67C | 0.883 |
| C31G G67U | 0.655 |
| U16C U28C C55U A57C G58A | ≤ 0.5 |
| U35G U64C A69C | ≤ 0.5 |
| G18C A57G | 0.715 |
| G17A C33G A40U G51C | ≤ 0.5 |
| G25A C49U C55U | 0.683 |
| U2C G39U | 0.819 |
| C29G A36G C55U | ≤ 0.5 |
| G10A U59C | 0.721 |
| C5G C29G C66A | ≤ 0.5 |
| U28A C33A G52A | ≤ 0.5 |
| A21C C24U C46U C60U | ≤ 0.5 |
| U16C G17A C34U A42U U64A G68U | ≤ 0.5 |
| G6A C11U G68A | ≤ 0.5 |
| A14U U35C U53G C66G | ≤ 0.5 |
| G12A C61A | 0.659 |
| C5U U16C C31A G67C | ≤ 0.5 |
| C11U U13C A15G C46A | 0.631 |
| U26C A43U G63A | 0.658 |
| C22U G23C C55U C60G | 0.54 |
| A43C A70C | 0.897 |
| U16C U26A G38C | ≤ 0.5 |

| Variant | yeast fitness |
| --- | --- |
| C30A C31U A45C | 0.663 |
| C5U C55U | 0.864 |
| U2G C11U G52C C55G A70G | ≤ 0.5 |
| C4U U7C A15C U16G A70G | ≤ 0.5 |
| G52C C61A | ≤ 0.5 |
| C5G A21G U32C A69C | ≤ 0.5 |
| U3A C27U A37U A69C | ≤ 0.5 |
| C30G C33A G50A G52A C60U C61G | ≤ 0.5 |
| C27G A37G A69U | 0.537 |
| A57U C62A U64A | ≤ 0.5 |
| U32G C33U A36C G56U C66A | ≤ 0.5 |
| C11G A15U C24G A40G G51A C60U G67A | ≤ 0.5 |
| C27G A36G A65G | ≤ 0.5 |
| C11A A14G U19G A43C U53A | ≤ 0.5 |
| U8C A42U | 0.791 |
| U8C A14G G68A | 0.534 |
| C27A A37G U53A | ≤ 0.5 |
| C31U G41C C61U | 0.574 |
| C31U G39A G44A C61U | ≤ 0.5 |
| C4U C29G C30U | ≤ 0.5 |
| A21U A70C | 0.701 |
| C24U G67U | 0.869 |
| U19C C55U C61A | ≤ 0.5 |
| C11A U28C C29U C34G A36G | ≤ 0.5 |

| Variant | yeast fitness |
| --- | --- |
| G10A C24G C27U | 0.547 |
| U13C A45C | 0.853 |
| A14U A69U | 0.702 |
| C30G A42G A45G | ≤ 0.5 |
| C34U C66U G67A | ≤ 0.5 |
| G25C A40C C49U | 0.76 |
| U19C C27U C55G | 0.544 |
| G6A G48A | 0.886 |
| C24A A42G C61U C62G | 0.541 |
| G17A U54A | 0.566 |
| U2C U3C A21C C24A A65C | ≤ 0.5 |
| C4A U54G | 0.612 |
| C4U U7C C29G C49A | ≤ 0.5 |
| A15G G44A G58A | 0.992 |
| A15G G17A C30A | 0.529 |
| C22G U26C U32A G48A | ≤ 0.5 |
| U3C A20C C46U | 1.06 |
| C4G U26A C49U | ≤ 0.5 |
| G41C C49A A69U | 0.544 |
| G41A A45U U47A C62U A69U | ≤ 0.5 |
| G50C C61U | 0.609 |
| U16A A21U C24A G52A | ≤ 0.5 |
| C24G C34U U35A A65U | 0.578 |
| U3G A70C | 0.897 |

| Variant | yeast fitness |
| --- | --- |
| G17C C34A A42U A43C | ≤ 0.5 |
| U26C A42C | 0.828 |
| A21G C34G A42U | ≤ 0.5 |
| G6A C31A A37C | ≤ 0.5 |
| C5U U7A G10A G48C | ≤ 0.5 |
| A65G A70G | 0.865 |
| U13C G25C C31G | 0.877 |
| C5U A37C C61U | 0.627 |
| U2G U54C | 0.962 |
| U3G C29A | 0.533 |
| G12C U26C A37G | ≤ 0.5 |
| U8A C31A C33G | 0.542 |
| G6C C24A U28A C34U | ≤ 0.5 |
| U19A C22U A40U G51C C66U A70G | ≤ 0.5 |
| G9C C29U A36U A65G G67A | ≤ 0.5 |
| C61U A70U | 1.04 |
| A20C A37G A42G G68C | ≤ 0.5 |
| C22U A37G G48C C55U | 0.64 |
| A40G C49G U59G G67C | 0.706 |
| C4G A15C U26G G41C U47C G68C | ≤ 0.5 |
| G17A C22U A45G C46U A69U | 0.603 |
| A14G G23C C55U C61U A65U | 0.558 |
| C5A C31G G63U | ≤ 0.5 |
| C27G G39A | 0.615 |

| Variant | yeast fitness |
| --- | --- |
| G48C G56A A70U | 0.918 |
| C5G A14U A36C C61G C62A A69C | ≤ 0.5 |
| U26C G56C A57C A70U | ≤ 0.5 |
| C5A U59A C66A | ≤ 0.5 |
| A69G A70G | 1.02 |
| C22G C30G C55A U64C | 0.581 |
| A20U C30G C33A G50A G52A C60U C61G G67A | ≤ 0.5 |
| C4U G48A G50A | 0.961 |
| G41C G68C | 0.774 |
| C11U U19G A69U | 0.782 |
| C24A A43U U59A C61U | ≤ 0.5 |
| U19C A21G U26G | 1.01 |
| C30G C33G C34U A42U C55A | ≤ 0.5 |
| A42G G51A C60U G63A | ≤ 0.5 |
| G6C U19G A43U G58C C66A | ≤ 0.5 |
| U2G A20C C27U C46A | 0.614 |
| A15U G38C G50C C60U | ≤ 0.5 |
| G12C A40G | 0.683 |
| G12C A40C | 0.722 |
| G6A A21C C33G | ≤ 0.5 |
| A15C G39A C62U | 0.553 |
| C5G G10C C29A | ≤ 0.5 |
| C30A G63A U64C | 0.893 |
